Source: article PMC6954317 (Bioorganic chemistry, 2019)
Where two headings read alike, the source gives them in different places.

Experiments:
SphK1 = SphK1 (Homo sapiens, UniProt Q9NYA1); assay: SphK1 inhibition, fluorometric assay with NBD-sphingosine as substrate; format: biochemical
In short: (§1)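 Recombinant SphK1 or SphK2 at 100 nM in 30 mM Tris-HCl pH 7.4 with 150 mM NaCl, 10% glycerol, 0.05% Triton X-100 and 1% DMSO. Test compounds were dissolved in DMSO and screened at 650 μM; actives were then tested at several concentrations to derive IC50. NBD-sphingosine-1-phosphate formation was read by fluorescence (ex 550 nm, em 584 nm) at 37 °C.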

SphK2 [1] = target: T1, SphK2 (Homo sapiens, UniProt Q9NRA0); settings: read-out: inhibitory effect reported for K145 on SphK2; cited from earlier work
T1 sequence (Q9NRA0 1-654): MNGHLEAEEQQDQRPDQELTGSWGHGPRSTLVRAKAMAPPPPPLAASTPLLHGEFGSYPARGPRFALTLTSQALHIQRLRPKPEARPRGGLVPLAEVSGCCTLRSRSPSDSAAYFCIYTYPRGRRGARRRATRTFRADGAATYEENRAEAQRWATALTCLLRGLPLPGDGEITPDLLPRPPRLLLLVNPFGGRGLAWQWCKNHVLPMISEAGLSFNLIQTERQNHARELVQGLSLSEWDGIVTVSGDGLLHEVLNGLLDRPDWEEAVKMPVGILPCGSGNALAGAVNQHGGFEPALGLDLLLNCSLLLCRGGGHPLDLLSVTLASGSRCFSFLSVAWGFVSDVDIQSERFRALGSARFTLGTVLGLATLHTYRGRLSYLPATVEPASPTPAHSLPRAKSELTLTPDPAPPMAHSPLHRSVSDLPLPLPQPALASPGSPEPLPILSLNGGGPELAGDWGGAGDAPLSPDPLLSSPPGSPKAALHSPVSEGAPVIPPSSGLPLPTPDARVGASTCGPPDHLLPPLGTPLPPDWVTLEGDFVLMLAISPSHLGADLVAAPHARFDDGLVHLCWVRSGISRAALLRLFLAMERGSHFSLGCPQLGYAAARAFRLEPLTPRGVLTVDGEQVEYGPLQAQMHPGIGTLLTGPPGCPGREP

SphK2 [2] = target: T1, SphK2; assay: SphK2 inhibition, fluorometric assay with NBD-sphingosine as substrate; format: biochemical; settings: read-out: IC50 for SphK2; 100 nM recombinant SphK2, NBD-sphingosine, 37 °C
In short: as §1

SphK1, sequence (Q9NYA1 whole entry): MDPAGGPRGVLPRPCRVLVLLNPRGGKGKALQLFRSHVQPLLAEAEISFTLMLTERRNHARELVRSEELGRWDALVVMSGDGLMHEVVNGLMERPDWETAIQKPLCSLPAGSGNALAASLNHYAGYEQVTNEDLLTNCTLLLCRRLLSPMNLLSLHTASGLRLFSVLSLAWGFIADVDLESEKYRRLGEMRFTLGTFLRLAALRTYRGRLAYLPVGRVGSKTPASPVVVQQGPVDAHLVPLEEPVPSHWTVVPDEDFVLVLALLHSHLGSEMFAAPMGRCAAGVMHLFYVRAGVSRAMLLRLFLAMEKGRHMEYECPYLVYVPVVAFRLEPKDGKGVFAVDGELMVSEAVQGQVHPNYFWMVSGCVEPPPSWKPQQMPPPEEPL

Row | Molecule | IC50 (SphK1) [µM] | further results
1 | CCCCOc1ccc(CCC=C2SC(=O)N(CCN)C2=O)cc1 [K145, 3-(2-amino-ethyl)-5-[3-(4-butoxyl-phenyl)-propylidene]-thiazolidine-2,4-dione] |  | IC50 (SphK2 [1]): 4.3 µM
2 | 3-((4-(4-chlorophenyl)pyrimidin-2-yl)-1-yl)oxymethyl) quinolin-2(1H)-ones [compound 9] |  | IC50 (SphK2 [2]): 18.2 µM
3 | COc1ccc2[nH]c(=O)c(/C=C/C(=O)c3ccc(Nc4nccc(-c5ccc6ccccc6c5)n4)cc3)cc2c1 [11b, (E)-6-methoxy-3-(3-(4-((4-(naphthalen-2-yl)pyrimidin-2-yl)amino)phenyl)-3-oxoprop-1-en-1-yl)quinolin-2(1H)-one] |  | selectivity SphK1 versus SphK2 (SphK1; in words): selective inhibitory effect on SphK1
4 | COc1cc2cc(CNc3ccc(Nc4nccc(-c5ccc6ccccc6c5)n4)cc3)c(=O)[nH]c2cc1OC [16b, 6,7-dimethoxy-3-(((4-((4-(naphthalen-2-yl)pyrimidin-2-yl)amino)phenyl)amino)methyl)quinolin −2(1H)-one] | 18.7 | 
5 | O=c1[nH]c2cc(O)c(O)cc2cc1CNc1ccc(Nc2nccc(-c3ccc4ccccc4c3)n2)cc1 [19b, 6,7-dihydroxy-3-(((4-((4-(naphthalene-2-yl)pyrimidin-2-yl)amino)phenyl)amino)methyl)quinolin-2(1H)-one] | 15.7 | 

Continued, in another order:

Row | IC50 (SphK1) [µM] | Molecule | further results
6 | 28.2 | COc1ccc2[nH]c(=O)c(/C=C/C(=O)c3ccc(Nc4nccc(-c5ccc(Cl)cc5)n4)cc3)cc2c1 [11a, (E)-3-(3-(4-((4-(4-chlorophenyl)pyrimidin-2-yl)amino)phenyl)-3-oxoprop-1-en-1-yl)-6-methoxyquinolin-2(1H)-one] | 
7 | 43.9 | Oc1ccc(Nc2nccc(-c3ccc(Cl)cc3)n2)cc1 [4a, 4-((4-(4-chlorophenyl)pyrimidin-2-yl)amino)phenol] | 
8 | 59.1 | COc1cc2cc(CNc3ccc(Nc4nccc(-c5ccc(Cl)cc5)n4)cc3)c(=O)[nH]c2cc1OC [16a, 3-(((4-((4-(4-chlorophenyl)pyrimidin-2-yl)amino)phenyl)amino)methyl)-6,7-dimethoxyquinolin-2(1H)-one] | 
